Compound activity: PubChem, The Scripps Research Institute Molecular Screening Center
Compounds with a hit are over-represented: about 4.5% of the library has one in this group of screens.
TAAR1 agonist – human TAAR1 agonists, primary screen, Fluo-8 calcium fluorescence, CHO RD-HGA16 cells; Trace amine-associated receptor 1 (Homo sapiens), Q96RJ0; vehicle wells 0%, saturating PEA agonist 100%; activation, % at 3 µM; actives 0.99% (n = 360,000);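 active = activation above the mean activation of all test compounds in the run plus 3 SD, cut at about 38% in these data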
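Test system: RD-HGA16 (CHO) cells co-expressing Gα16 and hTAAR1 | Doses: Single dose, 3 µM | Schedule: 17-24 h seeding, 75 min 37 °C dye, 30 min RT | Evaluation: % activation from peak over basal fluorescence ratio, DMSO-to-PEA scaled | Technique: Kinetic Fluo-8 calcium fluorescence | Benchmarks: Low control DMSO, high control PEA (EC100)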
GPR7 antagonist – GPR7 receptor antagonists, primary screen, cell-based, fluorescence, single concentration. GPR7-expressing cells, fluorescence antagonist assay. inhibition, % at 4.4 µM. actives 1.1% (n = 290,000). Neuropeptides B/W receptor type 1 (Homo sapiens), P48145. AID 1861, 2009; in the data active = inhibition above about 16%, passing the limit was not always enough;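 also: cells stimulated with the agonist NPW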
Target sequence (P48145 whole entry, looked up): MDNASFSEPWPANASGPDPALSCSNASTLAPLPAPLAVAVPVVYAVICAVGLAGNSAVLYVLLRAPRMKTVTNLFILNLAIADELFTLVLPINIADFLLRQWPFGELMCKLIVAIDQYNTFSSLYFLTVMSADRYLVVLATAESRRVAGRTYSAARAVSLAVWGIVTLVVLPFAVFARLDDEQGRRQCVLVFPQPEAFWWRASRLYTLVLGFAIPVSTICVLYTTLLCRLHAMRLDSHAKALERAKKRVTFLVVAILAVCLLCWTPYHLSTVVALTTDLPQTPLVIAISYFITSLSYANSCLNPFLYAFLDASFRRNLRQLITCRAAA
TAAR1 antag – human TAAR1 antagonists, primary screen, Fluo-8 calcium fluorescence, CHO RD-HGA16 cells; antagonist; Trace amine-associated receptor 1 (Homo sapiens), Q96RJ0; inhibition, % at 3 µM; actives 1.5% (n = 360,000);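 active = inhibition above a per-plate cutoff, the mean inhibition of test compounds on that plate plus 3 SD, cut at about 49% in these data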
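Assay system: CHO-derived RD-HGA16 cells stably expressing human TAAR1 plus Gα16. Timing: 140 s kinetic read after compound, 140 s after agonist. Technique: kinetic Fluo-8 calcium fluorescence measurement. Measure: % inhibition of agonist calcium response.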
OX1R antag-1 – OX1R (HCRTR1) antagonists, primary screen, fluorescence, CHO/OX1R cells, Fluo-8 calcium, orexin A. Orexin/Hypocretin receptor type 1 (Homo sapiens), O43613. inhibition, % at 5 µM. actives 0.43% (n = 330,000). Fluo-8 calcium fluorescence;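 active = inhibition above its plate's threshold, mean inhibition of all tested compounds on the plate plus 3 SD, cut at about 37% in these data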
Target sequence (O43613 whole entry, looked up): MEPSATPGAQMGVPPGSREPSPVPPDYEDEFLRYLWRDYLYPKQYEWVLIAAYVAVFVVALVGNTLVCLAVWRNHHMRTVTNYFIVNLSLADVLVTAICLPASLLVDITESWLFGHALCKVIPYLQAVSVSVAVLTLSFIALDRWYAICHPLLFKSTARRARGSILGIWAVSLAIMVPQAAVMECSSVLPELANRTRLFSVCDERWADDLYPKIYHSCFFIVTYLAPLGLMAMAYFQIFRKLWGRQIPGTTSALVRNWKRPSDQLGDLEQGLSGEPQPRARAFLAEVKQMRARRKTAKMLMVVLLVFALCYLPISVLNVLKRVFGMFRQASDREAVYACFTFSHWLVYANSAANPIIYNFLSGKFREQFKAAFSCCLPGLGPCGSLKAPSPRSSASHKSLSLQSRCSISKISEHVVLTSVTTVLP
CHO parental Ca – ATP-evoked calcium signal inhibitors, parental CHO, primary screen, counter-screen for OX1R antagonist project, cell-based, fluorescence, Fluo-8 calcium dye | parental CHO-K1, ATP-induced calcium, Fluo-8 fluorescence | inhibition, % at 5.6 µM | actives 0.63% (n = 330,000);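 active = inhibition above that plate's mean sample inhibition plus 3 SD, cut at about 26% in these data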
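Measured by: calcium-sensitive Fluo-8 fluorescence / Test system: CHO parental line / Controls: ATP-challenged DMSO wells low, unchallenged DMSO wells high / Measure: % inhibition / Compound: single nominal dose of 5.6 µM per compound / Replicates: single well per compound, no replicates / Reagent: ATP as calcium-mobilizing challenge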
OX1R antag-2 – antagonists of human orexin 1 receptor (OX1R); OX1R-expressing cells, FRET antagonist read-out; AID 485270, 2010; Orexin/Hypocretin receptor type 1 (Homo sapiens), O43613; actives 1.8% (n = 330,000); inhibition, % at 6.6 µM; in the data active = inhibition mostly above about 38%, no sharp cut-off; inactive = mostly below about 40%
TAAR1 nonsel count – nonselective antagonists in TAAR1 counter-screen cells, counter-screen for hTAAR1 antagonist project, cell-based, fluorescence, calcium; shares compounds with TAAR1 antag; counterscreen cell line, antagonist mode; inhibition, % at 3 µM; actives 77% (n = 2,400); AID 651780, 2012; in the data active = inhibition above about 22%;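 also: CHO-Ga16 host cells stimulated with ATP at an EC80 level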
TAAR1 ant conf – human TAAR1 antagonists, retest of hits, confirmation, cell-based, fluorescence. shares compounds with TAAR1 antag. actives 40% (n = 2,400). TAAR1-expressing cells, fluorescence antagonist read-out. inhibition, % at 3 µM; in the data active = inhibition above about 49%;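 also: CHO-Ga16 host cells challenged with agonist PEA near its EC80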
Ga16 nonsel ag – calcium activation in Ga16-expressing cells, counter-screen for TAAR1 antagonist project, cell-based, fluorescence; shares compounds with TAAR1 antag; agonist counterscreen; activation, % at 3 µM; actives 18% (n = 2,400); AID 651953, 2012; in the data active = activation above about 12%
TAAR1 ag count – TAAR1 activation by candidate antagonists – cell-based, fluorescence, counter-screen for TAAR1 antagonist project | shares compounds with TAAR1 antag | hTAAR1 cell line, agonist mode | activation, % at 3 µM | actives 2% (n = 2,400) | AID 651955, 2012; in the data active = activation above about 37%;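 also: CHO cells stably expressing TAAR1 with calcium dye readout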
Large screens that a line does not name were inactive (follow-up assays come after a bar, where shown).

COc1cc(/C=C2/SC(=S)N(CCC(=O)Nc3cccnc3)C2=O)cc(OC)c1OC	TAAR1 antag 60 (no result: GPR7 antagonist, OX1R antag-1, CHO parental Ca, OX1R antag-2) | TAAR1 nonsel count 30 | TAAR1 ant conf 51 | Ga16 nonsel ag inactive | TAAR1 ag count inactive
CCOC(=O)C1=C(COC(=O)/C=C/c2cccc(Br)c2)NC(=O)NC1C (stereo not drawn)	TAAR1 antag 59 (no result: GPR7 antagonist) | TAAR1 nonsel count inactive | TAAR1 ant conf inactive | Ga16 nonsel ag inactive | TAAR1 ag count inactive
COc1ccc(CNC(=O)COc2cc3c(c4oc(=O)cc(C)c24)CCC(C)(C)O3)cc1	TAAR1 antag 62 | TAAR1 nonsel count 29 | TAAR1 ant conf inactive | Ga16 nonsel ag inactive | TAAR1 ag count inactive
O=C(OCC(=O)N1CCc2ccccc21)c1c2c(nc3ccccc13)CCCC2	TAAR1 antag 57 | TAAR1 nonsel count 24 | TAAR1 ant conf inactive | Ga16 nonsel ag inactive | TAAR1 ag count inactive
O=C1C2C(c3ccccc3)(C(=O)N1c1ccc(Cl)cc1)C2(c1ccccc1)c1ccccc1 (stereo not drawn)	TAAR1 antag 62 | TAAR1 nonsel count inactive | TAAR1 ant conf inactive | Ga16 nonsel ag inactive | TAAR1 ag count inactive
COc1ccc(C(=O)c2[nH]c(N)c(C(=O)c3c[nH]c4ccccc34)c2-c2ccc(OC)cc2)cc1	none (no result: GPR7 antagonist, OX1R antag-1, CHO parental Ca, OX1R antag-2)
COc1cc(-c2nnc(SCC(=O)c3ccc(C)cc3)o2)cc(OC)c1OC	TAAR1 antag 54 | TAAR1 nonsel count 26 | TAAR1 ant conf inactive | Ga16 nonsel ag inactive | TAAR1 ag count inactive
Cc1ccc(NC(=O)[C@@H](Cc2ccccc2)NC(=O)[C@H]2O[C@@H](n3ccc(=O)[nH]c3=O)[C@H](O)[C@@H]2O)cc1C	none (no result: GPR7 antagonist, OX1R antag-1, CHO parental Ca, OX1R antag-2)
O=C(Nc1nccs1)c1cc(-c2ccccc2)nc2ccccc12	TAAR1 antag 66 | TAAR1 nonsel count 28 | TAAR1 ant conf 54 | Ga16 nonsel ag inactive | TAAR1 ag count inactive
COc1cc(C(=O)OCCc2cc3ccccc3c(=O)o2)cc(OC)c1OC	TAAR1 antag 65 (no result: GPR7 antagonist) | TAAR1 nonsel count 27 | TAAR1 ant conf inactive | Ga16 nonsel ag inactive | TAAR1 ag count inactive
CCOC(=O)[C@]12CCCC=C1N(Cc1ccc3c(c1)OCO3)C(=O)[C@H](CC(=O)N1CCCC1)C2	none (no result: GPR7 antagonist, OX1R antag-1, CHO parental Ca, OX1R antag-2)
COc1ccccc1N(C)S(=O)(=O)c1ccc(C(=O)Nc2ccncc2)cc1	none (no result: GPR7 antagonist)
Oc1cc(NCc2ccc(F)cc2)cc2cccnc12	none (no result: GPR7 antagonist)
O=[N+]([O-])c1ccc(COc2cccc(CO)c2)cc1	none (no result: GPR7 antagonist, OX1R antag-1, CHO parental Ca, OX1R antag-2)
CC(C)(C)OC(=O)NCCCC[C@H](NC(=O)c1[nH]cnc1C(=O)Nc1ccc(CNC(=O)OC(C)(C)C)cc1)C(=O)OC(C)(C)C	TAAR1 antag 65 (no result: GPR7 antagonist) | TAAR1 nonsel count 28 | TAAR1 ant conf 49 | Ga16 nonsel ag inactive | TAAR1 ag count inactive
Cc1ccc(CSCCNC(=O)/C=C/c2ccccc2Cl)cc1	TAAR1 antag 52 | TAAR1 nonsel count 25 | TAAR1 ant conf inactive | Ga16 nonsel ag inactive | TAAR1 ag count inactive
COc1ccccc1N(CC(=O)NCCSCc1ccc(C)cc1)S(=O)(=O)c1ccccc1	TAAR1 antag 84, OX1R antag-2 60 | TAAR1 nonsel count 27 | TAAR1 ant conf 51 | Ga16 nonsel ag inactive | TAAR1 ag count inactive
CC(Oc1ccc2c3c(c(=O)oc2c1)CCC3)C(=O)NCCCn1ccnc1 (stereo not drawn)	none
CN(CC(=O)NCCCc1ccccc1)S(=O)(=O)c1ccc(Br)cc1	none
Cc1cccc(CCNC(=O)C2CCN(S(=O)(=O)c3c(C)noc3C)CC2)c1	none
Nc1nc(-c2cc(O)ccc2[N+](=O)[O-])cc(-c2ccccc2)c1[N+](=O)[O-]	TAAR1 antag 49 (no result: OX1R antag-1, CHO parental Ca, OX1R antag-2) | TAAR1 nonsel count 24 | TAAR1 ant conf inactive | Ga16 nonsel ag inactive | TAAR1 ag count inactive
COc1ccc(CCNCCC(c2ccccc2)c2ccccc2)cc1OC	none (no result: GPR7 antagonist, OX1R antag-1, CHO parental Ca, OX1R antag-2)
Cc1nc(NC(=O)CSC2=NCCS2)sc1C(=O)N(C)C	none
O=C(CSc1nnnn1C1CCCC1)NCCc1ccccc1	TAAR1 antag 55 | TAAR1 nonsel count inactive | TAAR1 ant conf 73 | Ga16 nonsel ag inactive | TAAR1 ag count 52
Cc1ccc(S(=O)(=O)NCC2CCC(C(=O)NCc3ccc4c(c3)OCO4)CC2)cc1 (stereo not drawn)	none
Cc1ccccc1CN1C(=O)/C(=C\c2ccc(C(=O)NCCN3CCOCC3)cc2)Sc2ccccc21	TAAR1 antag 53 | TAAR1 nonsel count 26 | TAAR1 ant conf inactive | Ga16 nonsel ag inactive | TAAR1 ag count inactive
Cn1cc(-c2csc(C(O)c3ccc(F)c(F)c3)n2)cn1 (stereo not drawn)	none (no result: GPR7 antagonist, OX1R antag-1, CHO parental Ca, OX1R antag-2)
COc1ccc(CCNCC(O)COc2cccc(Br)c2)cc1OC (stereo not drawn)	none
CC(C)CN1CCC(=O)N([C@H](CSc2ccccc2)Cc2ccccc2)CC1	TAAR1 antag 53.1 | TAAR1 nonsel count inactive | TAAR1 ant conf inactive | Ga16 nonsel ag inactive | TAAR1 ag count inactive
COc1cc(/C=C2\SC(=S)N(CCC(=O)Nc3cccc(O)c3)C2=O)cc(OC)c1OC	TAAR1 antag 88 | TAAR1 nonsel count 36 | TAAR1 ant conf 58 | Ga16 nonsel ag inactive | TAAR1 ag count inactive
NC(=O)CN1C(=O)NC2(CCCc3sccc32)C1=O (stereo not drawn)	none
COc1ccc(OC)c(N(CC(=O)NCc2ccccc2)S(=O)(=O)c2ccc(OC)c(OC)c2)c1	TAAR1 antag 51 | TAAR1 nonsel count 22 | TAAR1 ant conf inactive | Ga16 nonsel ag inactive | TAAR1 ag count inactive
C=CCN(C(=O)C1CC(=O)N(C2CCCC2)C1)c1nc(-c2ccc(S(C)(=O)=O)cc2)cs1 (stereo not drawn)	TAAR1 antag 78 (no result: GPR7 antagonist) | TAAR1 nonsel count 38 | TAAR1 ant conf 65 | Ga16 nonsel ag 18 | TAAR1 ag count inactive
CCCc1nc2c(C)cc(Br)cn2c1Cc1ccccc1OC	none (no result: GPR7 antagonist, OX1R antag-1, CHO parental Ca, OX1R antag-2)
